We go through 18 molecules from ChEMBL document CHEMBL3085673, “The design of a novel series of muscarinic receptor antagonists leading to AZD8683, a potential inhaled treatment for COPD” (Bioorg Med Chem Lett, 2013).

Data set [1] has as its system Cavia porcellus. The experiment in a line: Inhibition of methacholine-induced bronchoconstriction in Dunkin-Hartley guinea pig administered via intratracheal/intranasal after 24 hrs relative to control. It counts as functional. Summed up: (§1)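 Dunkin-Hartley guinea pigs dosed in 0.9% saline by intratracheal or intranasal microsprayer under halothane. At 2, 4, 24 or 48 h, animals were terminally anaesthetised with pentobarbitone and ventilated at 60 breaths/min, 2 mL tidal volume. Peak respiratory resistance measured after IV methacholine 10 μg/kg. Percent inhibition calculated against a time-matched vehicle group. For duration, dosing was at the ED80 dose, measured or predicted from trachea potency.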

The test system of data set [2] is Cavia porcellus. Put plainly: Inhibition of methacholine-induced bronchoconstriction in Dunkin-Hartley guinea pig administered via intratracheal/intranasal after 2 to 4 hrs relative to control. The settings on record: inhaled or nasal. The format is functional. Summed up: as §1
Data set [3] in a line: Half life in guinea pig lung administered via intratracheal instillation at 1 ug/kg by HPLC-MS analysis. The format is ADME, tissue-based, Cavia porcellus. The settings on record: inhaled or intranasal, 0.001 mg/kg. An outline of the steps:
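Halothane-anaesthetised guinea pigs given 1 μg/kg by intratracheal instillation. Lungs collected at 0.25-24 h after barbiturate overdose, homogenised in phosphate buffer and added to ice-cold methanol. Supernatant analysed by mass spectrometry/HPLC.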

Data set [4] deals with Muscarinic acetylcholine receptor M3 (Cavia porcellus, UniProt Q8VH26). Put plainly: Antagonist activity at M3 receptor in Dunkin-Hartley guinea pig trachea assessed as inhibition of methacholine-induced airway smooth muscle contraction after 1 to 4 hrs. Particulars: read-out: pA2 (converted). An outline of the steps:
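Isolated guinea pig tracheal rings equilibrated 1 h, re-tensioned to 1 g, primed with methacholine, then a cumulative methacholine curve (3 × 10^-9 to 3 × 10^-5 M). Vehicle or compound equilibrated 1 or 4 h before a second curve (3 × 10^-9 to 1 × 10^-3 M final). Isometric force as % of curve-1 maximum. pA2 calculated from vehicle and test A50 values; n = 2.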

Data set [5] is described as follows: Plasma protein binding in human. It counts as ADME, cell-free. The settings on record: read-out: PPB (converted).
The target of data set [6] is Muscarinic acetylcholine receptor M3 (Homo sapiens, UniProt P20309). Put plainly: Displacement of [3H]NMS from recombinant human M3 receptor expressed in CHO-K1 cells after 16 hrs by SPA method. It counts as cell-based. Summed up: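 Nonspecific binding defined with atropine 1 µM; eight total-binding replicates per plate. Incubated at room temperature at least 16 h to equilibrium before counting; n ≥ 2.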
Muscarinic acetylcholine receptor M3 (Homo sapiens, UniProt P20309), sequence (P20309 whole entry): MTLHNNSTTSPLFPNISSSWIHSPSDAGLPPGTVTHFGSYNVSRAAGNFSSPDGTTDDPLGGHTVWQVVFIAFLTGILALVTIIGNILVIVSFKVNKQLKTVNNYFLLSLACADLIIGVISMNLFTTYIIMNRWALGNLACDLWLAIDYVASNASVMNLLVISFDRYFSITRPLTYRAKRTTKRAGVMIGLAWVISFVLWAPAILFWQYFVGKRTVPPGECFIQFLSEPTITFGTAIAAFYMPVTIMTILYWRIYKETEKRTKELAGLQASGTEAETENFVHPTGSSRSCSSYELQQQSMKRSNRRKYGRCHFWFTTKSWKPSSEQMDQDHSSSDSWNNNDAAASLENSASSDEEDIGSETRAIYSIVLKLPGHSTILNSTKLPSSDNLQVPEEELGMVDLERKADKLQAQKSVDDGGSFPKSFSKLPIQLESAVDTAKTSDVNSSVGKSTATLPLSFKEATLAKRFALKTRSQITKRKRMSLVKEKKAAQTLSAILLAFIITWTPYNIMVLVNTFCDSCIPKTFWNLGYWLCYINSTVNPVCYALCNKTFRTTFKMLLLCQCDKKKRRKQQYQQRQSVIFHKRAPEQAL

The nature of data set [7]: Intrinsic clearance in human liver microsomes. The format is ADME. The settings on record: read-out: CLH.
Data set [8] concerns Cavia porcellus. Put plainly: Toxicity in guinea pig assessed as reduction of pilocarpine-induced salivation administered via intranasal administered for 4 hrs followed by pilocarpine challenge measured every 5 mins for 15 mins. It counts as organism-based. Summed up: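 Compound or vehicle given intranasally under halothane. At 4 h, animals were anaesthetised with urethane and the mouth dried with gauze for 5 min. Baseline saliva taken on a pre-weighed pad over 5 min. Pilocarpine 0.6 mg/kg given subcutaneously, then pads replaced every 5 min for 15 min and saliva quantified by pad weight gain.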

A short description of data set [9]: Therapeutic index, ratio of ED80 for methacholine-induced bronchoconstriction in Dunkin-Hartley guinea pig to EC50 for reduction of pilocarpine-induced salivation in guinea pig. It counts as organism-based, Cavia porcellus. The settings on record: in vivo, read-out: TI.
The test system of data set [10] is Cavia porcellus. The experiment in a line: Inhibition of methacholine-induced bronchoconstriction in Dunkin-Hartley guinea pig administered via intratracheal/intranasal after 48 hrs relative to control. It counts as functional. Summed up: as §1

Muscarinic acetylcholine receptor M3 (Cavia porcellus, UniProt Q8VH26), sequence (Q8VH26 whole entry): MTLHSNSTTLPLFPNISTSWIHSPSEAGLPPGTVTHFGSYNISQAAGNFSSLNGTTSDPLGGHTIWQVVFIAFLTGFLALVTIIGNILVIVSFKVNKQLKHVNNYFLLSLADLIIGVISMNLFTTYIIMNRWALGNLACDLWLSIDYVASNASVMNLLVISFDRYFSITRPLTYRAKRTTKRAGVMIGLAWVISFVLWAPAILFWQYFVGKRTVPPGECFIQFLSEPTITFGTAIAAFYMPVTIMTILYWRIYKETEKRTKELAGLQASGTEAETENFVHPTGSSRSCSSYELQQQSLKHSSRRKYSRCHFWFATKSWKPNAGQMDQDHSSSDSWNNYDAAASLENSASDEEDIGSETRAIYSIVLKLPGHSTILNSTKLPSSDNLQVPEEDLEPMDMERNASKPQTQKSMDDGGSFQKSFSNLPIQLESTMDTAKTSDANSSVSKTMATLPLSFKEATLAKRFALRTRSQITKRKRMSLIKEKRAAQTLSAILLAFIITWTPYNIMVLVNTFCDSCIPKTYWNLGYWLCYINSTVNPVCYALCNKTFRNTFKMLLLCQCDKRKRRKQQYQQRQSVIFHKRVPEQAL

In the case of `O=C(O[C@H]1C[N+]2(CCCc3ccncc3)CCC1CC2)C1(C2=CC=CC2)CCCCCC1`, in the data set with Cavia porcellus [1], the “inhibition (INH)” value was determined as 0%. For the same molecule, in the data set with Cavia porcellus [2], the ED80 stood at 1 µg/kg. The half-life in [3] was 1140 min. Further, the Kb in data set [4] was 0.126 nM. Besides, the fraction unbound in data set [5] is 0.12. Also, the IC50 in data set [6] was under 0.0398 nM. Moreover, the microsomal CLint in data set [7] was 57 µL/min/mg.
For `Cc1cc(CCC[N+]23CCC(CC2)[C@@H](OC(=O)C2(C4=CC=CC4)CCCCCC2)C3)ccn1`, the “inhibition (INH)” value with Cavia porcellus [1] was 0%. In the data set on Cavia porcellus [2], the ED80 came out at 1 µg/kg. Besides, the half-life in [3] is 2620 min. In data set [4], the Kb is 0.158 nM. Further, the fraction unbound in [5] is 0.03. Besides, the IC50 in data set [6] is under 0.0316 nM. In addition, the microsomal CLint in [7] amounted to 135 µL/min/mg.
`Cc1ccc(CCC[N+]23CCC(CC2)[C@@H](OC(=O)C2(C4=CC=CC4)CCCCCC2)C3)cn1` had a half-life in [3] of 1150 min. Moreover, in data set [5], the fraction unbound is 0.05. The IC50 in data set [6] was 0.158 nM. Besides, the microsomal CLint in data set [7] was found to be 77 µL/min/mg.
Consider `O=C(O[C@H]1C[N+]2(CCCc3nc4ccccc4o3)CCC1CC2)C1(C2=CC=CC2)CCCCCC1`, for which, in data set [3], the half-life was 558 min. The fraction unbound in data set [5] is 0.04.
Molecule `NC(=O)C[N+]12CCC(CC1)[C@@H](OC(=O)C1(C3=CC=CC3)CCCCCC1)C2` showed a half-life in [3] of 684 min. In data set [4], the Kb was 0.0794 nM. Moreover, the fraction unbound in [5] is 0.18. Besides, the IC50 in data set [6] was 0.2 nM. In addition, in data set [7], the microsomal CLint worked out at 19 µL/min/mg.
Turning to `O=C(C[N+]12CCC(CC1)[C@@H](OC(=O)C1(C3=CC=CC3)CCCCCC1)C2)Nc1ccon1`, in the data set on Cavia porcellus [8], the EC50 was over 10 µg/kg. Further, the “inhibition (INH)” value with Cavia porcellus [1] is reported as 0%. Moreover, in the data set on Cavia porcellus [2], the ED80 was determined as 1 µg/kg. Also, the half-life in [3] is 1140 min. Further, the Kb in data set [4] was 0.02 nM. In addition, the fraction unbound in data set [5] was 0.18. Moreover, the IC50 in [6] is under 0.0631 nM. The microsomal CLint in [7] is 150 µL/min/mg.
Turning to `Cc1cc(NC(=O)C[N+]23CCC(CC2)[C@@H](OC(=O)C2(C4=CC=CC4)CCCCCC2)C3)no1`, the selectivity ratio in data set [9] was at least 10. Also, the EC50 in the data set with Cavia porcellus [8] was over 30 µg/kg. Moreover, the “inhibition (INH)” value in the data set on Cavia porcellus [1] came out at 56%. This molecule showed an ED80 with Cavia porcellus [2] of 3 µg/kg. Further, the half-life in [3] is 1600 min. Also, the Kb in data set [4] was 0.251 nM. Besides, the fraction unbound in data set [5] is 0.03. Besides, the IC50 in data set [6] was 0.158 nM. Further, the microsomal CLint in [7] was determined as 26 µL/min/mg.
With `O=C(C[N+]12CCC(CC1)[C@@H](OC(=O)C1(C3=CC=CC3)CCCCCC1)C2)Nc1ccccn1`, in data set [9], the selectivity ratio was at least 10. Moreover, the EC50 with Cavia porcellus [8] is over 30 µg/kg. Further, in the data set on Cavia porcellus [10], the “inhibition (INH)” value is 84%. Moreover, the ED80 with Cavia porcellus [2] worked out at 1 µg/kg. The same molecule had a half-life in [3] of 1540 min. The Kb in data set [4] was 0.398 nM. Also, the fraction unbound in data set [5] is 0.04. Further, the IC50 in data set [6] is 0.158 nM. For the same molecule, in [7], the microsomal CLint turned out to be 55 µL/min/mg.
`O=C(C[N+]12CCC(CC1)[C@@H](OC(=O)C1(C3=CC=CC3)CCCCCC1)C2)Nc1cccnn1`: the EC50 in the data set on Cavia porcellus [8] was over 10 µg/kg. In addition, the half-life in [3] is 2540 min. Further, the Kb in [4] was 0.0794 nM. Further, in data set [5], the fraction unbound was 0.1. Besides, the IC50 in data set [6] is 0.158 nM. Besides, the microsomal CLint in [7] came to 70 µL/min/mg.
`O=C(C[N+]12CCC(CC1)[C@@H](OC(=O)C1(C3=CC=CC3)CCCCCC1)C2)Nc1cnccn1`: in [9], the selectivity ratio is at least 10. Moreover, in the data set with Cavia porcellus [8], the EC50 is over 10 µg/kg. In addition, the “inhibition (INH)” value in the data set with Cavia porcellus [10] was determined as 73%; in the data set with Cavia porcellus [1], 88%. The molecule further returned an ED80 in the data set with Cavia porcellus [2] of 1 µg/kg. Also, in data set [3], the half-life was 1380 min. For the same molecule, the Kb in data set [4] is 0.126 nM. In data set [5], the fraction unbound was 0.075. The IC50 in [6] was under 0.126 nM. Also, in data set [7], the microsomal CLint turned out to be 43 µL/min/mg.
With `O=C(C[N+]12CCC(CC1)[C@@H](OC(=O)C1(C3=CC=CC3)CCCCCC1)C2)Nc1ccc(Cl)nn1`, the selectivity ratio in data set [9] was at least 10. In addition, the EC50 with Cavia porcellus [8] is over 30 µg/kg. For the same molecule, the “inhibition (INH)” value in the data set on Cavia porcellus [1] was 89%. In addition, in the data set with Cavia porcellus [2], the ED80 was found to be 3 µg/kg. The same molecule gave a half-life in data set [3] of 3400 min. For the same molecule, in [4], the Kb was 0.2 nM. For the same molecule, in [5], the fraction unbound is 0.04. Also, the IC50 in [6] was 0.2 nM.
With `O=C(O[C@H]1C[N+]2(Cc3nc4ccccc4o3)CCC1CC2)C1(C2=CC=CC2)CCCCCC1`, in the data set with Cavia porcellus [8], the EC50 is over 10 µg/kg. Further, the half-life in [3] is 780 min. Besides, the Kb in data set [4] was 0.158 nM. In addition, the fraction unbound in data set [5] was 0.023. The IC50 in data set [6] is 0.1 nM. Further, the microsomal CLint in data set [7] was determined as 78 µL/min/mg.
As for `O=C(O[C@H]1C[N+]2(Cc3nc(-c4ccccc4)no3)CCC1CC2)C1(C2=CC=CC2)CCCCCC1`, the “inhibition (INH)” value with Cavia porcellus [10] was determined as 0%. Further, the ED80 in the data set on Cavia porcellus [2] is 3 µg/kg. This molecule gave a half-life in data set [3] of 1020 min. The Kb in [4] was 0.398 nM. Besides, the fraction unbound in [5] was 0.01. Further, the IC50 in data set [6] was 0.158 nM. Besides, the microsomal CLint in [7] worked out at 102 µL/min/mg.
`O=C(O[C@H]1C[N+]2(Cc3cc(-c4ccccc4)no3)CCC1CC2)C1(C2=CC=CC2)CCCCCC1`: in the data set with Cavia porcellus [8], the EC50 was over 30 µg/kg. Moreover, in the data set with Cavia porcellus [10], the “inhibition (INH)” value was found to be 0%. For the same molecule, the ED80 with Cavia porcellus [2] was 3 µg/kg. Also, in [3], the half-life was 990 min. The Kb in [4] is 0.316 nM. For the same molecule, in data set [5], the fraction unbound is 0.01. Besides, the IC50 in data set [6] is 0.251 nM. Also, the microsomal CLint in data set [7] came to 63 µL/min/mg.
In [3], `O=C(O[C@H]1C[N+]2(Cc3cc(-c4ccccc4)on3)CCC1CC2)C1(C2=CC=CC2)CCCCCC1` showed a half-life of 726 min. Further, the Kb in [4] is 3.16 nM. Besides, the fraction unbound in data set [5] is 0.005. Moreover, the IC50 in data set [6] is 0.0794 nM. In addition, the microsomal CLint in [7] was determined as 79 µL/min/mg.
With `O=C(O[C@H]1C[N+]2(Cc3nnc(-c4ccccc4)o3)CCC1CC2)C1(C2=CC=CC2)CCCCCC1`, in the data set with Cavia porcellus [8], the EC50 is over 30 µg/kg. For the same molecule, the “inhibition (INH)” value in the data set on Cavia porcellus [10] is 0%. In the data set with Cavia porcellus [2], this molecule came in with an ED80 of 3 µg/kg. For the same molecule, in [3], the half-life was 1320 min. Further, in data set [4], the Kb was 0.2 nM. Besides, the fraction unbound in [5] was 0.035. For the same molecule, in data set [6], the IC50 was 0.316 nM. The microsomal CLint in data set [7] amounted to 97 µL/min/mg.
Consider `O=C(O[C@H]1C[N+]2(CCCOc3ccccc3)CCC1CC2)C1(C2=CC=CC2)CCCCCC1`, for which the “inhibition (INH)” value in the data set on Cavia porcellus [1] was 31%. In the data set with Cavia porcellus [2], this molecule showed an ED80 of 3 µg/kg. In data set [3], this molecule showed a half-life of 612 min. In addition, the Kb in data set [4] was 0.794 nM. For the same molecule, the fraction unbound in [5] is 0.085. Besides, the IC50 in [6] was 0.0631 nM. The microsomal CLint in data set [7] was determined as 75 µL/min/mg.
Turning to `C[N+]1(C)[C@@H]2C[C@@H](OC(=O)C(O)(c3cccs3)c3cccs3)C[C@H]1[C@@H]1O[C@@H]12.O.[Br-]` [TIOTROPIUM BROMIDE], in the data set on Cavia porcellus [8], the EC50 is under 0.3 µg/kg. Also, the “inhibition (INH)” value is 69% in the data set on Cavia porcellus [10] and over 80% in the data set with Cavia porcellus [1]. Further, the ED80 in the data set on Cavia porcellus [2] is 0.3 µg/kg.
